The values below come from article PMC2193294 (The Journal of Experimental Medicine, 2001).

Data set [1] concerns collagen. As to conditions: cited from earlier work.
The test system of data set [2] is platelet aggregation. As to conditions: high fluid shear; cited from earlier work.
A short description of data set [3]: Plasma concentration of human TSP-1 in mice after injection. Format: in vivo. The note with it: Balb c mice, 1 mg/kg i.p., 24 h after injection, TSP-1 ELISA. A digest of the protocol: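 Balb c mice (7–9 wk; 2 male, 2 female per group) received purified human platelet TSP-1 at 1 mg/kg as a 0.1 ml i.p. injection. EDTA blood was taken by cardiac puncture 24 h later. Human TSP-1 was measured by sandwich ELISA: HB8432 capture (5 μg/ml, pH 9.6, overnight at 4°C), BSA block, diluted plasma 30 min RT, biotin-HB8432 (5 μg/ml), then StreptABComplex/HRP (1:100). Standards were TSP-1-depleted plasma spiked with platelet TSP-1; the assay was linear over 1–100 ng/ml.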
A general note: In an ELISA, binding on a coated surface is turned into a signal by an enzyme label.

Data set [4] relates to vWF. It is filed as biochemical, human.
Data set [5] has as its system vWF. The data set is described as follows: Binding of TSP-1 to vWF. Set-up: species or system human. The procedure, abridged: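 vWF (5 μg/ml in 0.1 M NaHCO3, pH 8.3) adsorbed to wells overnight at 4°C, then blocked with 2% BSA in HBS (90 min, 37°C). Control wells were BSA-blocked only, with 10 μg/ml TSP-1. TSP-1 (0–10 μg/ml) in Hepes/NaCl/1 mM CaCl2/1 mM MgCl2, pH 7.4, with 0, 5 or 20 mM NEM, 30 min RT with shaking. Wells washed with 1 M NaCl buffer. Detection: anti-TSP-1 mAb HB8432 (10 μg/ml), then peroxidase anti-mouse (1:1,000). Triplicates, mean and SD.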

For data set [6], the system named is vWF. Put plainly: vWF reductase activity: collagen binding activity / vWF antigen ratio in vitro. It is filed as biochemical, human. The procedure, abridged:
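Plasma from a TTP patient (plasmapheresis; centrifuged 2,000 g, 20 min, 4°C) was used at 10 μl with 90 μl Hepes-buffered saline containing 1 mM CaCl2. The buffer held purified human platelet TSP-1 (0.001–100 μg/ml; purified in 0.1 or 2 mM CaCl2 buffers, quantified by A280) or HMEC-1 conditioned medium. Incubation was 1 or 24 h at 37°C. Aliquots were diluted 10-fold and assayed for collagen binding and vWF antigen, giving a ratio. Triplicates, mean and SD.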

Data set [7] deals with vWF. Put plainly: Formation of new thiols in vWF. Format: biochemical, human.
Data set [8] has as its system plasma vWF. The data set is described as follows: Reduction in average multimer size of plasma vWF in mice. It is filed as in vivo. The note with it: Balb c mice, 1 mg/kg i.p., 24 h, P < 0.05. The procedure, abridged:
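Balb c mice aged 7–9 wk, n = 4 per group with 2 male and 2 female each, were given buffer vehicle or purified human platelet TSP-1 at 1 mg/kg as a 0.1 ml i.p. injection. After 24 h, EDTA plasma was collected by cardiac puncture. Plasma was assayed in triplicate for vWF collagen binding activity and vWF antigen, using anti-rat vWF polyclonal antibodies. Multimer size was expressed as the collagen binding/antigen ratio.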

Data set [9] relates to vWF. The note with it: cited from earlier work.
For data set [10] the following is noted: cited from earlier work.
Data set [11] has as its system activated platelets. As to conditions: cited from earlier work.

“multimeric vWF: multimeric von Willebrand factor”: the “collagen binding affinity vs monomeric vWF fragments” value in data set [1] is listed as about 100 fold.

On to “unusually large vWF multimers: unusually large vWF multimers secreted by endothelial cells”, for which, in data set [2], the “induction of platelet aggregation vs largest plasma forms” value is reported as “more effective”.

On to thrombospondin-1 [TSP-1], for which the “concentration of human TSP-1 in mouse plasma” value in [3] was about 1 µg/mL. Besides, the “average multimer size of plasma vWF” value in data set [4] (TSP-1 added to TTP2 and TTP3 patient plasmas (not shown)) is recorded as “reduced the average multimer size of the plasma vWF”. Also, the “very large vWF multimers” value in data set [4] (TTP1 patient plasma, 1 h, 37°C, 1% agarose gel) is listed as “the very large multimers were lost”. Moreover, in data set [5] (10 μg/ml TSP-1, BSA-blocked wells), the “binding of TSP-1 to wells not coated with vWF” value was “no binding”. Also, the “dependence of TSP-1–mediated reduction in vWF multimer size” value in data set [6] (TTP1 plasma, TSP-1 0.001 to 100 μg/ml, 1 or 24 h, 37°C) is “concentration and time dependent”. The “vWF reducing activity of three different preparations of platelet TSP-1” value in data set [6] (not shown) is given as “had the same vWF reducing activity”. For the same compound, the “optimal TSP-1 concentration for reduction of vWF in 1 h” value in data set [6] (purified TSP-1, ∼1 μg/ml plasma vWF, 1 h) was about 0.1 µg/mL. For the same compound, the “optimal TSP-1 concentration for reduction of vWF in 24 h” value in data set [6] (purified TSP-1, ∼1 μg/ml plasma vWF, 24 h) was about 0.01 µg/mL. Besides, the “dependence of MPB incorporation on TSP-1 concentration” value in data set [7] (TSP-1 0.01 to 100 μg/ml, 60 min, 37°C) is “the incorporation increased with increasing TSP-1 concentration”. Further, in data set [7] (purified human vWF 2 μg/ml, 60 min, 37°C, TSP-1 0.01 to 100 μg/ml or HMEC-1–conditioned medium, MPB 100 μM), the “formation of new thiols in vWF (MPB incorporation)” value is “resulted in incorporation of MPB into vWF”. Also, the “average multimer size of plasma vWF vs buffer vehicle” value in data set [8] is recorded as “significantly lower”.

`O=C(O)CN(CCN(CC(=O)O)CC(=O)O)CC(=O)O` [EDTA, reference compound]: the “effect of EDTA (chelation of Ca2+) on vWF reductase activity of TSP-1” value in data set [6] (not shown) is “ablated the vWF reductase activity of TSP-1”. The “effect of EDTA on vWF reductase activity in endothelial cell–conditioned medium” value in data set [9] is on record as “inhibited”. Moreover, the “effect of EDTA on TSP-1–facilitated formation of free thiols in vWF” value in data set [7] (not shown) is reported as “ablated TSP-1–facilitated formation of free thiols in vWF”.

For “large vWF multimers: large multimers of von Willebrand factor”, the “ristocetin cofactor activity per unit antigen vs small multimers” value in data set [10] is recorded as “considerably higher”. Besides, in data set [11], the “affinity for activated platelets vs monomeric fragments” value was about 100 fold and the “affinity for activated platelets vs small multimers” value is listed as “up to 10 fold”.

`CCN1C(=O)C=CC1=O` [NEM, N-ethylmaleimide, reference compound]: the “TSP-1/vWF complex formation vs NEM concentration” value in [5] (NEM 0, 5, 20 mM, 30 min, room temperature) is listed as “Complex formation increased with increasing NEM concentration”.
